The text below walks through data of ChEMBL document CHEMBL4513216, “Probing the Open Global Health Chemical Diversity Library for Multistage-Active Starting Points for Next-Generation Antimalarials” (ACS Infect Dis, 2020).

Each structure is given as a SMILES string.

A short description of the data set: Toxicity liver stage against HepG2, at 10uM. The format is cell-based. Conditions: human, HepG2-A16-CD81EGFP cells; read-out: INHIBITION
More on the design: test concentration 10 uM, cell line HepG2-A16-CD81EGFP. Put shortly:
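Uninfected HepG2-A16-CD81EGFP cells, 3 × 10^3 per well, 1536-well, plated on prespotted compound at 10 μM final, parasite-free screening media added to match infected plates; puromycin 10 μM positive, DMSO 0.5% negative; run in parallel with 48 h PbLuc assay at 37 °C, 5% CO2; viability by CellTiter-Glo luminescence, normalized to controls.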
With `COCC(=O)N1CCC2(CC1)CCn1c(-c3cccc(OC)c3)cnc12`, the cytotoxicity at 10 µM is -5.21%. The result for `Cn1cc(CN2CCC3(CC2)CC(=O)Nc2ccccc23)cn1` reads 8.49%. The result for `Cc1cc2nc(SCC(=O)N3CCCCC3)n(C)c(=O)c2[nH]1` reads 5.56%; that for `C[C@H](NC(=O)Cc1csc(-c2cccc(Cl)c2)n1)C(=O)O`, 1.25%.

Consider `O=C(NC1CC1)c1ccc2ccc(N3CCN(CC4CC4)CC3)n2c1`, for which the cytotoxicity at 10 µM came to 1.26%. Under `Cc1nc(N2CCCC2)nc2c1CN(C(=O)N1CCOCC1)CC2` stands 6.17%; under `Cn1cc(CN2CCCn3cnc(COCC4CC4)c3C2)cn1`, -6.66%.

As for `O=C(CSc1ccccn1)NCc1ccc2c(c1)CCC(=O)N2`, the cytotoxicity at 10 µM is 20%. For `Cc1cccc2c1cnn2CCCNC(=O)c1ccnn1C`, the cytotoxicity at 10 µM was 13.4%.

As for `Cc1nn(C)c(C)c1-c1ccc(=O)n(C(C)C(=O)NC2CCCC2)n1` (stereo not given), the cytotoxicity at 10 µM came out at 5.97%. Under `Cc1ccc(CC2COCCN(Cc3ccccc3)C2)nc1` (stereo not given) stands 8.3%; under `COc1ccc(C2CNCCN2C(=O)c2cccc3cccnc23)cc1` (stereo not given), -4.48%. With `CNc1ncc(C(=O)N2CCOC(C(=O)N3CCCCCC3)C2)cn1` (stereo not given), the cytotoxicity at 10 µM is -8.29%. For the compound `COCCN(Cc1ccccn1)C(=O)CC1OCCc2sccc21` (stereo not given), the cytotoxicity at 10 µM was -54.8%. Regarding `Cc1cnn(CC(C)NCC(=O)NC2CCOCC2)c1` (stereo not given), the cytotoxicity at 10 µM is 15.6%. Under `N#Cc1c(CN2CCCC2Cn2cccn2)cn2ccccc12` (stereo not given) stands -4.67%. As for `CN(Cc1cc(Cl)cc2cccnc12)CC1CCN(CCO)CC1`, the cytotoxicity at 10 µM was -5.2%. Take `CS(=O)(=O)c1ccccc1NC(=O)N[C@@H]1c2ccccc2C[C@@H]1O`: the cytotoxicity at 10 µM was -42.2%.

For the compound `O=C(NCc1nc(C2CC2)no1)N1CCOC(c2ccccc2F)C1` (stereo not given), the cytotoxicity at 10 µM is -53.7%. Under `CCN(CC)Cc1ccccc1NCc1c(C)noc1C` stands -2.04%; under `CN(Cc1nnc(C2CC2)n1C)C1CCN(CCc2ccccc2)C1` (stereo not given), 2.03%; under `CCC(C#N)NC(=O)COC1CCCCC1` (stereo not given), 5.48%. The result for `CCOc1ccccc1C(CC(=O)N(C)c1ccccc1)NC(C)=O` (stereo not given) reads -8.28%. Under `CC(NCC1CCN(CCO)CC1)c1ccc(F)c(Cl)c1` (stereo not given) stands -9.04%; under `Cn1cc(CNC2CCS(=O)(=O)C2)c(-c2cc3ccccc3o2)n1` (stereo not given), -39.1%. On to `COCCn1ccc(NC(=O)CNC(=O)CC(C)(C)C)n1`, for which the cytotoxicity at 10 µM is 17.3%. Under `O=S(=O)(NC1CCCCC12OCCO2)c1ccc2c(c1)OCCO2` (stereo not given) stands -0.839%; under `COCCCN(Cc1ccc(F)cc1Cl)C1CCS(=O)(=O)C1` (stereo not given), 13.7%. Under `CC(CCN1CCOCC1)NC(=O)c1cccc(C(F)(F)F)c1F` (stereo not given) stands -44.8%; under `Cn1c(CC2CCS(=O)(=O)C2)nnc1SCCOc1ccccc1F` (stereo not given), -6.82%; under `O=C(NC1CC2(CCN(CCO)CC2)Oc2ccccc21)c1csnn1` (stereo not given), -101%. The result for `COc1ccc(CCCN2C(=O)O[C@@H]3CN(C4CCOCC4)C[C@@H]32)cc1` reads -1.47%. Take `CCN(C)CC(=O)N1CCN(Cc2ccccc2)[C@@H]2CS(=O)(=O)C[C@@H]21`: the cytotoxicity at 10 µM was -5.18%. The result for `N#Cc1ccccc1C(=O)N1C[C@@H](CN2CCOCC2)[C@@H](CO)C1` reads -1.06%; that for `O=C(NCCc1cccnc1)C1CCCN(Cc2ccco2)C1` (stereo not given), -3.98%; that for `Cc1csc(CN(C)C(=O)c2cccc(CCC(C)(C)O)c2)n1`, -2.32%. Under `CNc1ncc(CN(C)C(=O)c2ccccc2C2CCNC2)cn1` (stereo not given) stands 0.272%; under `Cc1ccc(C(=O)N2CCC(c3nccn3Cc3ccncc3)CC2)s1`, 1.2%. Under `CCOCc1nc2c(c(N3CCCn4nc(C)cc4C3)n1)CCNCC2` stands 11.3%; under `COc1cccc(-c2noc(-c3ccc(NCC(C)C)nc3)n2)c1OC`, -12.2%. `Cc1cnc(C(=O)N2CCN(C(=O)C(C)C)[C@@H]3CS(=O)(=O)C[C@@H]32)cn1`: the cytotoxicity at 10 µM came out at 7.91%.

On to `CCC[C@H]1CN(S(C)(=O)=O)C[C@@H]1NC(=O)COC(C)C`, for which the cytotoxicity at 10 µM was -1.09%. The result for `c1ccc(OCCSC2=NCCN2)cc1` reads 1.52%; that for `Cc1cc(N2CCN(C(=O)CCc3scnc3C)CC2)cc(C)n1`, -48.4%. As to `O=C(CCC1CCN(C2CSCCSC2)CC1)NCC1CCCO1` (stereo not given), the cytotoxicity at 10 µM was determined as 6.5%.

With `CC(=O)NCC1CCC2(CCN(c3ncnc4oc(C)nc34)CC2)O1` (stereo not given), the cytotoxicity at 10 µM worked out at 1.32%. Under `CC(=O)N[C@@H]1CN(c2nc(C(N)=O)cs2)C[C@H]1c1ccc(C)o1` stands -41.2%; under `COCC1CCN(C(C(=O)O)c2c(F)cccc2OC(C)C)CC1` (stereo not given), 0.515%; under `CCCSc1ncc(-c2nccn2CCO)cn1`, -12.9%. On to `Cc1nccc(N2CCC(=O)N(Cc3ccc(F)cc3)C(C(C)C)C2)n1` (stereo not given), for which the cytotoxicity at 10 µM was -0.449%. Regarding `CCc1cc(NCCNc2cccnc2)n2nccc2n1`, the cytotoxicity at 10 µM was -11.9%.

On to `CN(CCc1ccccc1)Cc1cc(C(=O)N2CCCC2(C)C)no1`, for which the cytotoxicity at 10 µM is -9.18%. Turning to `Cc1ccsc1CN(CCN(C)C)Cc1ccccn1`, the cytotoxicity at 10 µM is -16.1%. As to `CCc1c(C)sc(NC(=O)CN2CCN(CC)CC2)c1C(=O)OC`, the cytotoxicity at 10 µM was -11.1%. The result for `Cc1nc(CN2CCCC2Cn2cncn2)no1` (stereo not given) reads -7.01%; that for `CCc1nccn1C1CCCN(C(=O)c2ccc3c(c2)OCO3)C1` (stereo not given), -12.6%; that for `COCc1cccc(CNC(=O)CN2CCCC2c2noc(C)n2)c1` (stereo not given), 0.762%. The result for `CC(Cn1ccnc1)NC(=O)C1(c2ccc3c(c2)OCCO3)CCCC1` (stereo not given) reads -2.5%; that for `c1ccc(CN2CCCC2Cn2cncn2)nc1` (stereo not given), -10.8%. With `CN1CCOC(CNCc2coc(-c3cccs3)n2)C1` (stereo not given), the cytotoxicity at 10 µM is -3.71%. As for `Cc1nc(C)n(CC2CCCCN2CC(=O)NC2CCOCC2)n1` (stereo not given), the cytotoxicity at 10 µM is -9.32%.

For the compound `CN(C)C[C@H]1C[C@@H]2CN(C(=O)c3ccno3)C[C@@H]2O1`, the cytotoxicity at 10 µM was -6.32%. Turning to `COc1cccc(CNC(C)c2ccc(-n3ccnc3)cc2)c1OC` (stereo not given), the cytotoxicity at 10 µM is -35.1%. Under `C[C@@H]1C[C@H]2CN(Cc3nccs3)C[C@H]2O1` stands -1.22%; under `O=C(NCc1ccccn1)[C@@]12CCO[C@@H]1CCN(C1CCCC1)C2`, -105%; under `CN1CCO[C@@H]2CN(C(=O)COc3cccc(Cl)c3)C[C@@H]2C1`, -9.58%. Consider `O=C(c1cccnc1)N1CC[C@H](OCC2CC2)[C@@H]1Cc1cccnc1`, for which the cytotoxicity at 10 µM was -0.53%.

Regarding `Cc1noc(C)c1CN1CCOCC12CCN(c1cnccn1)CC2`, the cytotoxicity at 10 µM is -101%. Consider `O=C(COC[C@@]12CCC[C@@H]1CN(C1CCCC1)C2)N1CCCC1`, for which the cytotoxicity at 10 µM was -112%. As to `COCCN1C(=O)[C@@H]2CC[C@H]1CN(C(=O)CCc1n[nH]c(C)c1C)C2`, the cytotoxicity at 10 µM came to 13.5%.
